Measured values taken from ChEMBL document CHEMBL3576824, “Phenolic diterpenoid derivatives as anti-influenza a virus agents” (ACS Med Chem Lett, 2015).
Calls of active or inactive are those of the source.

Tests used:
Influenza A virus [1] = experiment: Antiviral activity against oseltamivir/amantadine-resistant Influenza A virus (A/Puerto Rico/8/1934(H1N1)) infected in MDCK cells assessed as protection against virus-induced cytocidal effect after 48 hrs by CellTiter-Glo assay; assay type: functional, organism-based
Method in brief: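 Cytocidal protection assay in MDCK cells. EC50 is the concentration (μM) protecting cells by 50% from the virus's cytocidal effect, given as mean ± SD from at least three independent tests.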

[2] = tested on: Influenza A virus (A/Puerto Rico/8/1934(H1N1)); experiment: Inhibition of oseltamivir/amantadine-resistant Influenza A virus (A/Puerto Rico/8/1934(H1N1)) hemagglutinin-mediated hemolysis of chicken RBC preincubated with virus for 30 mins followed by RBC addition measured after 30 mins by microplate reader analysis
Method in brief: (§1)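 Erythrocyte-virus-compound mixture incubated at 37 °C for 30 min, then acidified to pH 5.2 with 0.15 M sodium acetate buffer to trigger HA-mediated hemolysis. OD540 of supernatants was measured. Hemolysis without compound is defined as 100%. Values are averages of two independent tests.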

Influenza A virus [3] = experiment: Antiviral activity against oseltamivir/amantadine-resistant Influenza A virus (A/Puerto Rico/8/1934(H1N1)) assessed as inhibition of viral infectivity in MDCK cells at 10 uM after 6 hrs by FITC conjugated anti-NP antibodies/DAPI staining-based confocal microscopic analysis; assay type: functional, organism-based
Method in brief: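 MDCK cells were infected at MOI = 1 in the presence of 10 μM compound for 6 h. Infected cells were stained with FITC-conjugated anti-NP antibody, with DAPI as nuclear stain, and imaged by confocal microscopy. Infected cells without compound served as control.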

[4] = tested on: Influenza A virus (A/Puerto Rico/8/1934(H1N1)); experiment: Inhibition of oseltamivir/amantadine-resistant Influenza A virus (A/Puerto Rico/8/1934(H1N1)) hemagglutinin-mediated hemolysis of chicken RBC at 10 uM preincubated with virus for 30 mins followed by RBC addition measured after 30 mins by microplate reader analysis; method in brief: as §1
[5] = Influenza A virus, A/Puerto Rico/8/1934(H1N1), MDCK, 48 h, read-out: EC50

Row | Compound | EC50 (Influenza A virus [1]; [5]) [nM] | other results
1 | C[C@]1(C(=O)OCc2ccccc2)CCC[C@]2(C)c3cc(O)ccc3CC[C@@H]12 | 1590 | 
2 | COC(=O)[C@@]1(C)CCC[C@]2(C)c3cc(OCCC(=O)O)ccc3CC[C@@H]12 | > 25000 | 
3 | C[C@]1(C(=O)O)CCC[C@]2(C)c3cc(OC(=O)CCC(=O)O)ccc3CC[C@@H]12 | 18700 | 
4 | C[C@]1(C(=O)OCc2ccccc2)CCC[C@]2(C)c3cc(OCCC(=O)O)ccc3CC[C@@H]12 |  | EC50 (Influenza A virus [1]; mdck): Not Active
5 | COC(=O)[C@@]1(C)CCC[C@]2(C)c3cc(OC(=O)CCCBr)ccc3CC[C@@H]12 | 570 | 
6 | COC(=O)[C@@]1(C)CCC[C@]2(C)c3cc(OC(C)=O)ccc3CC[C@@H]12 | 140 | 
7 | C=CC(=O)Oc1ccc2c(c1)[C@@]1(C)CCC[C@](C)(C(=O)OCc3ccccc3)[C@@H]1CC2 | 480 | 
8 | COC(=O)[C@@]1(C)CCC[C@]2(C)c3cc(OC(=O)C(C)C)ccc3CC[C@@H]12 | 320 | 
9 | C=CC(=O)Oc1ccc2c(c1)[C@@]1(C)CCC[C@](C)(C(=O)OC)[C@@H]1CC2 | 640 | inhibition [2]: Dose-dependent effect
10 | COC(=O)[C@@]1(C)CCC[C@]2(C)c3cc(OC(=O)C(C)F)ccc3CC[C@@H]12 (stereo not given in full) | 150 | 
11 | COC(=O)[C@@]1(C)CCC[C@]2(C)c3cc(OC(=O)CCBr)ccc3CC[C@@H]12 | 210 | inhibition (Influenza A virus [3]): Active
12 | COC(=O)[C@@]1(C)CCC[C@]2(C)c3cc(OC)ccc3CC[C@@H]12 | 730 | 
13 | CC(C)c1c(O)ccc2c1CC[C@H]1C(C)(C)CCC[C@]21C [TOTAROL] | 3500 | inhibition (Influenza A virus [3]): Active
14 | COC(=O)[C@@]1(C)CCC[C@]2(C)c3cc(O)ccc3CC[C@@H]12 | 160 | 
15 | COC(=O)[C@@]1(C)CCC[C@]2(C)c3cc(OC)ccc3C(=O)C[C@@H]12 | 3600 | 
16 | C[C@]1(C(=O)O)CCC[C@]2(C)c3cc(O)ccc3CC[C@@H]12 [PODOCARIC ACID] | 18200 | 
17 | COC(=O)[C@@]1(C)CCC[C@]2(C)c3cc(OC(=O)CCCC(=O)O)ccc3CC[C@@H]12 | 370 | 
18 | COC(=O)[C@@]1(C)CCC[C@]2(C)c3cc(OC(=O)CCC(=O)O)ccc3CC[C@@H]12 | 180 | 
19 | CNC(=O)[C@@]1(C)CCC[C@]2(C)c3cc(O)ccc3CC[C@@H]12 | > 34800 | 
20 | COC(=O)[C@@]1(C)CCC[C@]2(C)c3cc(OC(=O)C4CC4)ccc3CC[C@@H]12 | 150 | 
21 | CCOC(=O)C1=C[C@@H](OC(CC)CC)[C@H](NC(C)=O)[C@@H](N)C1 [OSELTAMIVIR] | > 20000 | inhibition [4]: inactive
22 | NC12CC3CC(CC(C3)C1)C2 [AMANTADINE] | > 20000 | 
23 | COC(=O)[C@@]1(C)CCC[C@]2(C)c3cc(OC(=O)CCCCCBr)ccc3CC[C@@H]12 | 190 | 
24 | C[C@]1(C(=O)OCc2ccccc2)CCC[C@]2(C)c3cc(OC(=O)CCC(=O)O)ccc3CC[C@@H]12 | > 6500 | 
25 | C=CC(=O)Oc1ccc2c(c1)[C@@]1(C)CCC[C@](C)(C(=O)NC)[C@@H]1CC2 | > 29300 | 
26 | COC(=O)[C@@]1(C)CCC[C@]2(C)c3cc(OC(=O)CCCCBr)ccc3CC[C@@H]12 | 420 | 
